Measurements as given in the EternaBench riboswitch data.

Columns and labels:
MS2 coat protein [1] = assay: apparent Kd, MS2 coat protein; higher = weaker binding; RNA-MaP array
Procedure, shortened: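 Designed RNAs were transcribed on an Illumina sequencing chip from sequenced DNA templates. They were incubated at room temperature with fluorescently labeled MS2 coat protein at 1.5 nM to 3 μM, for 0.8–1.5 h at the lowest to 10–20 min at the highest concentrations, in Tris-HCl pH 7.5 buffer with KCl, MgCl2, BSA, DTT, tRNA and Tween20, with or without input ligand. Apparent Kd is the median of per-cluster binding-curve fits. Designs measured on fewer than 10 clusters were excluded.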

MS2 coat protein [2] = assay: apparent Kd, MS2 coat protein; higher = weaker binding; RNA-MaP array; FMN 200 µM where present
Procedure, shortened: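 Binding was read on Illumina sequencing-chip clusters where stalled E. coli RNA polymerase had transcribed each design. A titration of SNAP-549-labelled MS2 coat protein began at 0.7 or 1.5 nM and doubled to 3 µM, once without ligand and once with constant ligand, in 100 mM Tris-HCl pH 7.5, 80 mM KCl, 4 mM MgCl2, BSA, DTT, yeast tRNA and Tween-20. The apparent Kd is the median of filtered per-cluster binding-curve fits, based on green signal normalised to red-channel RNA signal and control-cluster median Fmax.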

[3] = designed as: OFF switch for flavin mononucleotide, no ligand
[4] = ligand present: flavin mononucleotide, designed as: OFF switch for flavin mononucleotide
[5] = designed as: ON switch for flavin mononucleotide, no ligand
[6] = ligand present: flavin mononucleotide, designed as: ON switch for flavin mononucleotide

Row | Sequence | apparent Kd (MS2 coat protein [2]; [3]) | apparent Kd (MS2 coat protein [2]; [4]) | also measured
1 | ACAGGUAGAGGAUAUCGUGAAAGUCACAUGAGGAUCACCCAUGUGGUAAGCAUGUACGCCCGAGAAGGCUAACCGC |  |  | apparent Kd (MS2 coat protein [1]; [3]): 7.57 nM; apparent Kd (MS2 coat protein [1]; [4]): 12.4 nM
2 | CGGAGUAUGACGGCCGCCACUUGCCGGGCGCAGCUGGCUGCUUGACAUGAGGAUCACCCAUGUCCAAGGACCGGGUCAUUCCUCG |  |  | apparent Kd (MS2 coat protein [1]; designed as: ON switch for tryptophan, no ligand): 121 nM; apparent Kd (MS2 coat protein [1]; ligand present: tryptophan, designed as: ON switch for tryptophan): 83.9 nM
3 | UCAUCUGGGUCUUUGGUGCACAUGAGGAUCACCCAUGUAACUUAGGAUAUUAGUUAUGAUAUGAUUAAGAAGGAAGUCGCUAUU |  |  | apparent Kd (MS2 coat protein [1]; [3]): 15.2 nM; apparent Kd (MS2 coat protein [1]; [4]): 16.9 nM
4 | GCGUUUGCCAAAGGAUAUCAACAUGUGUUGCUUGCAUUCCUAUACAUGAGGAUCACCCAUGUGGCUGAGAAGGUUGAACACUGG |  |  | apparent Kd (MS2 coat protein [1]; [5]): 18.2 nM; apparent Kd (MS2 coat protein [1]; [6]): 14.1 nM
5 | CAGCCCUGAGGAUAUCCCUCCUUGUACAUGAGGAUCACCCAUGUUCUCCUCUGGGCCUUGGGAGAAGGCAGAUCUC | 56.9 nM | 49.5 nM | 
6 | UAUAUAUAGUAAGGAUAUGUAUUAAUUUUAUGAACAGAAGGUACUGACAUGAGGAUCACCCAUGUUUUAGUGUGGGCAUGUAGA | 85.5 nM | 122 nM | 
7 | GCGAGUAAAGCAGGAUAUCUAAUAUCACGGAAACAUGAGGAUCACCCAUGUAGAGAAGGGCUAAGUCAUACAAUUCGAACUCGC | 14.1 nM | 10.5 nM | 
8 | GGACAUUUACAGAAGGGCAAAUUUUAUAGUGAAUAUUUAGUUCUGAUUUGCAGGAUAUGUUGAACAUGAGGAUCACCCAUGUCC |  |  | apparent Kd (MS2 coat protein [2]; [5]): 18.3 nM; apparent Kd (MS2 coat protein [2]; [6]): 10.9 nM
9 | AGCUGUGGCCGAGGAUAUCUAACAAUCCAAACCGAAAUAUAAUCGGACAUGAGGAUCACCCAUGUAGAGAAGGCGGUCUCAGCA | 48.1 nM | 65 nM | 
10 | GGCGAUCAGGCUAACAUGAGGAUCACCCAUGUGGACUCAUGGUAGGAUAUGCUGUACUUUGUACAGCAGAAGGGCCGGAGAGCC |  |  | apparent Kd (MS2 coat protein [2]; [5]): 46.1 nM; apparent Kd (MS2 coat protein [2]; [6]): 187 nM
11 | UAUUAACACGAAGGAUAUGGUUACAUGAGGAUCACCCAUGUAUGUAUAUUGAUCCAGAUUUUUGACCAGAAGGUCGUGAGUAAA | 108 nM | 285 nM | 
12 | UAACAAAUUGUCAGGAUAUCAGUCCCGGCCCAGAUUGAGAAGGGACAUGAGGAUCACCCAUGUAUGAUUCUCAG |  | 114 nM | 
13 | CGAAGAAAGUAGAAGGCAGUCUUAAAAUAGGACUGAGGAUAUACAUGAGGAUCACCCAUGUACUCCUUUAAUAUCUUUGAAAUA | 5.5 nM | 5.25 nM | 
14 | UUGUCGCAUGUAGGAUAUGUAUGUUAUUAUCAUACAGAAGGACAUGAGGAUCACCCAUGUGUAUUAUUAUUAUAUGUUACAUAU | 20.4 nM | 19.8 nM | 
15 | AGUCCACAUGAGGAUCACCCAUGUCAGGAUAUCUGCUGGAAGAGGGCAGAAAGCCAGGAGAGAAGGGACCUGGG | 37.9 nM | 74.5 nM | 
16 | UUUAGUAUCUAGGAUAUCUAGUACAUAGUAUCUAGAGAAGGAGAUACAUGAGGAUCACCCAUGUUCUGUGUUCU | 23.4 nM | 58.4 nM | 
17 | GGGUACAUCGGAGGAUAUCAGGUAAAUACAUGAGGAUCACCCAUGUCGAUGGAGACAUCGGAGAUUGAGAAGGCCGAUGUACCG |  |  | apparent Kd (MS2 coat protein [2]; [5]): 7.6 nM; apparent Kd (MS2 coat protein [2]; [6]): 5.13 nM
18 | UUAAAUCAUGUAGGAUAUGCAUGGCGAAGCUACGCAGAAGGACAUGAGGAUCACCCAUGUUCGAGGGUCUGAGUACAGAUCCAA | 23.6 nM | 123 nM | 
19 | GCUCGAUGCGCUGAGCACAUGAGGAUCACCCAUGUAAAUGGUCAGGAUAUUUACGUGCUUUAUGUAGAGAAGGGACCAUCGAGC |  |  | apparent Kd (MS2 coat protein [2]; [5]): 286 nM; apparent Kd (MS2 coat protein [2]; [6]): 30.9 nM
20 | AGUACCAUGUAGAAGGGAUAUCUGAUUCAGAUAUCAGGAUAUACAUGAGGAUCACCCAUGUAAAUGUACUGCACGAGAGUGCAA | 14.7 nM | 50.2 nM | 
21 | UGCAUACAUGAGGAUCACCCAUGUCAACUUAGUCGAGGAUAUGGGCAGCCCUGAGGCGAACCAGAAGGCGAAUUGU |  |  | apparent Kd (MS2 coat protein [2]; [5]): 73.5 nM; apparent Kd (MS2 coat protein [2]; [6]): 26.4 nM
22 | CAGCACUAUCGAGAGGAUAUGCGGUGAUGGACAUGAGGAUCACCCAUGUUAGCGGUAGCAUCACGGCAGAAGGCUCUGCUGCUGC |  |  | apparent Kd (MS2 coat protein [2]; [5]): 28.8 nM; apparent Kd (MS2 coat protein [2]; [6]): 19.9 nM
23 | AAUUAUUUACAGAAGGAGUAAGAUUUUGUAUUACUAGGAUAUGUUAACAUGAGGAUCACCCAUGUGUUUGUAGGUUUUUUAUGU | 12.2 nM | 8.54 nM | 
24 | AAGGGUACUUUCGGAACGACAUGAGGAUCACCCAUGUAGACUGAGGAUAUCUACUACUAAGGACGGGAGAAGGCAGUGUAAUGU | 18.1 nM | 17.8 nM | 
25 | CCUCGACAUGAGGAUCACCCAUGUCAGGAUAUUGUGUCUCGGGUUUUUUACCGAUAGGCAAGAAGGGAUGUGUG | 23.4 nM | 31 nM | 
26 | CAGACACAUGAGGAUCACCCAUGUGAGGAUAUGCGUACGUUGUCCGUAGGCGACGUGCGCAGAAGGCACAAAGG | 73.4 nM | 104 nM | 
27 | CCCUACGUUUCGUAGCAGUGUCAUCGAGAAGGCCCUGACAUGAGGAUCACCCAUGUUGUUACAUGGGAGGAUAUCGAUGAUGGG |  |  | apparent Kd (MS2 coat protein [2]; [5]): 23 nM; apparent Kd (MS2 coat protein [2]; [6]): 6.1 nM
